From PubChem BioAssay
Results filed as inconclusive are left out.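 How the source made its calls, unless noted: active means cell viability at or below a set limit in both duplicate runs, the limit being the all-compound median minus 4 SD (cut at about 23% in these data, passing the limit was not always enough); inconclusive means no clear call, values can overlap the other calls; inactive means the rest.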

Experiments:
[1] = OD615 S. cerevisiae growth inhibition, permissive medium, pilot counter-assay, permissive growth control for S. cerevisiae lifespan shortening project (AID 705;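 active means growth inhibition above 25% in both replicates, a cutoff set 3 SD above the mean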); details: OD615, 24 h, at 10 µM, active compounds read high
Method in brief: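 Material: engineered DeaD yeast; compound dosing: one dose 10 µM, DMSO 0.25% final; measure: yeast growth inhibition indicated by reduced 24 h OD615; detection: OD615 turbidity read; incubation: cells pre-grown 4 h, then 24 h compound exposure, 30 °C humidified; medium: permissive synthetic complete medium with raffinose and galactose carbon sources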

[2] = Restrictive medium S. cerevisiae growth inhibition, OD615, pilot screen of yeast lifespan reduction project, restrictive growth control (AID 706;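 active means growth inhibition above a set limit, 3 SD over mean compound inhibition, in both replicates, cut at about 43% in these data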;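 further: modified DeaD lifespan yeast strain shifted to restrictive glucose medium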); details: OD615, 48 h, at 10 µM, active compounds read high
Method in brief: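 material = engineered S. cerevisiae DeaD strain | medium = glucose-based CSMM-D restrictive medium | times = 4 h pre-incubation, 48 h exposure at 30 °C | technique = OD615 absorbance reading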

[3] = viability gain of MRP-1-high H69AR cells under doxorubicin, pilot screen, MRP-1 activator project, CellTiter-Glo, duplicate (AID 807;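 active means viability increase at or above a cutoff of the median across tested compounds plus 3 SD, cut at about 8.5% in these data, passing the limit was not always enough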;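 further: compound pretreatment 18-22 h then 72 h combined with doxorubicin; 0% = doxorubicin alone and 100% = vehicle without doxorubicin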); details: H69AR viability with doxorubicin, CellTiter-Glo luminescence; at 10 µM; active compounds read high
[4] = growth suppression of beta-catenin knockout HCT116, pilot screen, human colon tumor cells (AID 823); details: CellTiter-Glo, 60 h, at 10 µM, active compounds read low;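 further: 0% = wells killed by 20 µM Hyamine and 100% = untreated DMSO cell wells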
[5] = growth suppression of PTEN-deleted HCT116, pilot screen, cell-based, HCT116 clonal line, CellTiter-Glo (AID 824;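 active means viability at or below 27.92% in each of two runs, the all-compound median minus 4 SD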;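 further: 0% = 20 µM Hyamine control and 100% = vehicle cell control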); details: 60 h, at 10 µM, active compounds read low
[6] = inhibitors of the yeast RAM network, pilot screen, dse1pr::URA3 reporter, 5-FOA selection (AID 869;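 active means inhibition over a set limit, the all-compound mean plus 3 SD, in both replicate runs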;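 further: 0% = DMSO wells with no growth and 100% = 10 µM 1-NA-PP1 with full growth; RAM network block rescues cells from 5-FOA so hits raise OD615 growth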); details: S. cerevisiae dse1pr::URA3 5-FOA growth, OD615, 2 d; at 10 µM; active compounds read high; strain carries analog-sensitive mutant Cbk1 kinase
[7] = RAM signaling pathway blockade in yeast – S. cerevisiae, Pdr1DBD-CYC8 efflux-inhibited sensitized strain, primary screen (AID 1298;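 active means RAM network inhibition above 8.4% in each of two replicates, 3 SD over the compound average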;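 further: 0% = DMSO untreated cells without growth and 100% = 10 µM 1-NA-PP1 full growth; higher means more yeast growth rescued from 5-FOA killing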); details: S. cerevisiae cbk1-as DSE1-URA3 strain, 5-FOA growth OD615, 2 d; at 50 µM; active compounds read high

CCOC(=O)N1CCN(C(=O)Cn2ncc3c2-c2ccccc2OC3)CC1
inactive: growth inhibition [1] -14% | growth inhibition [2] -8.46% | viability increase [3] -1.16% | viability [4] 102% | viability [5] 95.9% | inhibition [6] 0.82% | RAM network inhibition [7] -1.43%

O=C(NCc1cn2ccccc2n1)c1ccc(Br)o1
inactive: growth inhibition [1] -7.75% | growth inhibition [2] -0.96% | viability increase [3] -1.31% | viability [4] 96.5% | viability [5] 92.3% | inhibition [6] 2.42% | RAM network inhibition [7] 3.98%

CCOC(=O)c1[nH]c2cc(OC)c(OC)cc2c1NC(=O)c1ccc2c(c1)OCO2
inactive: growth inhibition [1] -7.63% | growth inhibition [2] -10.9% | viability increase [3] -1.41% | viability [4] 102% | viability [5] 101% | inhibition [6] 2.13% | RAM network inhibition [7] 7.33%

Cc1ccc2c(c1)NCC(C(=O)NC1CCC(C)CC1)O2 (configuration not stated)
inactive: growth inhibition [1] -10.3% | growth inhibition [2] -4.18% | viability increase [3] 1.52% | viability [4] 98.4% | viability [5] 91.4% | inhibition [6] 1% | RAM network inhibition [7] 5.26%

Nc1c(Br)cc(Br)c(N2CCCC2=O)c1Br
inactive: growth inhibition [1] -6.31% | growth inhibition [2] -7.93% | viability increase [3] -2.68% | viability [4] 92.6% | viability [5] 92.7% | inhibition [6] 1.68% | RAM network inhibition [7] 0.63%

O=C(CCNS(=O)(=O)c1cccc2nsnc12)NC1CCN(Cc2ccccc2)CC1
inactive: growth inhibition [1] -3.28% | growth inhibition [2] -9.7% | viability increase [3] -2.01% | viability [4] 87% | viability [5] 89% | inhibition [6] -0.175% | RAM network inhibition [7] 5.02%

COc1ccc(N(CC(=O)Nc2ccc3c(c2)OCO3)S(C)(=O)=O)c(OC)c1
inactive: growth inhibition [1] -12.6% | growth inhibition [2] -4.5% | viability increase [3] -2.19% | viability [4] 97.9% | viability [5] 96.5% | inhibition [6] 1.41% | RAM network inhibition [7] 4.05%

COc1ccc(CNC(=O)CCCNS(=O)(=O)c2cccc3nonc23)cc1
inactive: growth inhibition [1] 1.99% | growth inhibition [2] -22.1% | viability increase [3] -2.08% | viability [4] 92.3% | viability [5] 96.7% | inhibition [6] 1.31% | RAM network inhibition [7] 7.37%

CCCN1Cc2cccc(C(=O)N3CCN(c4cc(Cl)ccc4C)CC3)c2C1=O
inactive: growth inhibition [1] 1.4% | growth inhibition [2] -10.8% | viability increase [3] -0.17% | viability [4] 70.5% | viability [5] 66.7% | inhibition [6] 0.375% | RAM network inhibition [7] 1.65%

COc1ccc(CCNC(=O)CC2Oc3ccc(Cl)cc3NC2=O)cc1OC (configuration not stated)
inactive: growth inhibition [1] -0.31% | growth inhibition [2] -7.26% | viability increase [3] -0.06% | viability [4] 96.2% | viability [5] 97.6% | inhibition [6] 1.17% | RAM network inhibition [7] 5.03%

COc1ccccc1OCC(=O)NC1CCCCCC1
inactive: growth inhibition [1] -5.33% | growth inhibition [2] -8.23% | viability increase [3] -0.27% | viability [4] 96.3% | viability [5] 88.8% | inhibition [6] -0.49% | RAM network inhibition [7] 0.78%

CC1CCN(CCCNC(=O)CN2CCN(Cc3ccc(Cl)cc3)C2=O)CC1
inactive: growth inhibition [1] -8.6% | growth inhibition [2] -8.52% | viability increase [3] -0.83% | viability [4] 90.8% | viability [5] 89.3% | inhibition [6] 2.27% | RAM network inhibition [7] 4.2%

Cn1c(=O)[nH]c(=O)c2c1nc(N1CCCCCC1)n2CCSc1nc2ccccc2o1
inactive: growth inhibition [1] -8.05% | growth inhibition [2] -7.14% | viability increase [3] -3.78% | viability [4] 95.4% | viability [5] 91.3% | inhibition [6] 1.73% | RAM network inhibition [7] 3.18%

COc1ccc(C2(C(F)(F)F)NC(=O)N(C)C(=O)N2C)cc1 (configuration not stated)
inactive: growth inhibition [1] -14.7% | growth inhibition [2] -19.5% | viability increase [3] -0.46% | viability [4] 99% | viability [5] 101% | inhibition [6] 1.11% | RAM network inhibition [7] 2.74%

COC(=O)c1c(-c2ccc(C)cc2)csc1N
inactive: growth inhibition [1] 1.67% | growth inhibition [2] 0.135% | viability increase [3] -3.98% | viability [4] 75.8% | viability [5] 87.8% | inhibition [6] -0.61% | RAM network inhibition [7] -1.79%

CC(C)N1C(=O)CCC1C(=O)NCc1ccccc1Cl (configuration not stated)
inactive: growth inhibition [1] -8.36% | growth inhibition [2] -6.72% | viability increase [3] -2.27% | viability [4] 96% | viability [5] 98.9% | inhibition [6] 1.68% | RAM network inhibition [7] 0.01%

CC1CCc2nn(CC(=O)NC3CCCC(C)C3C)cc2C1 (configuration not stated)
inactive: growth inhibition [1] -6.6% | growth inhibition [2] -6.19% | viability increase [3] 1.67% | viability [4] 97.5% | viability [5] 85.3% | inhibition [6] -0.3% | RAM network inhibition [7] 1.94%

COc1cccc(NC(=O)c2cccnc2)c1
inactive: growth inhibition [1] -5.19% | growth inhibition [2] 7.85% | viability increase [3] 1.59% | viability [4] 100% | viability [5] 87.2% | inhibition [6] 0.55% | RAM network inhibition [7] 3.7%

COc1ccccc1N1CCN(C(=O)c2cc3c(=O)n(C)c4ccccc4c3n2C)CC1
inactive: growth inhibition [1] -7.35% | growth inhibition [2] 3.62% | viability increase [3] 2.2% | viability [4] 67.3% | viability [5] 72% | inhibition [6] 0.125% | RAM network inhibition [7] -0.26%

O=C1NC(c2ccco2)Nc2sc3c(c21)CCN(Cc1ccccc1)C3 (configuration not stated)
inactive: growth inhibition [1] 4.68% | growth inhibition [2] 17.8% | viability increase [3] -3.01% | viability [4] 103% | viability [5] 94% | inhibition [6] 1.84% | RAM network inhibition [7] 3.69%

O=c1c2cc(-c3ccccc3)sc2ncn1/N=C/c1ccco1
inactive: growth inhibition [1] -7.51% | growth inhibition [2] 0.525% | viability increase [3] -2.49% | viability [4] 96.6% | viability [5] 82% | inhibition [6] 1.5% | RAM network inhibition [7] 5.9%

COc1cccc(-n2nnc3c(=O)n(CC(=O)NCC4CCCO4)cnc32)c1 (configuration not stated)
inactive: growth inhibition [1] 2.81% | growth inhibition [2] -2.83% | viability increase [3] 0.22% | viability [4] 101% | viability [5] 93.7% | inhibition [6] -0.415% | RAM network inhibition [7] 5.27%

CCc1ccc(C2CC(c3ccccc3Cl)Nc3nc(N)nn32)cc1 (configuration not stated)
inactive: growth inhibition [1] 8.37% | growth inhibition [2] 26.1% | viability increase [3] -2.66% | viability [4] 95% | viability [5] 80.7% | inhibition [6] 0.86% | RAM network inhibition [7] 8.56%

Cn1nnnc1SCC(=O)Nc1ccc(N2CCOCC2)cc1
inactive: growth inhibition [1] -4.58% | growth inhibition [2] 7.83% | viability increase [3] -1.01% | viability [4] 95.8% | viability [5] 97.5% | inhibition [6] 0.97% | RAM network inhibition [7] 0.68%

CCOC12NC(=O)CC(=O)N1C(c1ccccc1)=CS2 (configuration not stated)
inactive: growth inhibition [1] -16% | growth inhibition [2] -6.23% | viability increase [3] 2.97% | viability [4] 100% | viability [5] 104% | inhibition [6] 1.85% | RAM network inhibition [7] 6.38%

CC1(C)CC(=O)C=C(NC2CC(C)(C)NC(C)(C)C2)C1
inactive: growth inhibition [1] -11.6% | growth inhibition [2] -15.2% | viability increase [3] -0.93% | viability [4] 102% | viability [5] 98.8% | inhibition [6] 1.32% | RAM network inhibition [7] 3.08%

CCC(=O)c1ccc(OCC(O)CN2C(=O)NC(C)(C)C2=O)cc1 (configuration not stated)
inactive: growth inhibition [1] -3.58% | growth inhibition [2] -3.1% | viability increase [3] -0.53% | viability [4] 100% | viability [5] 92.8% | inhibition [6] 1.6% | RAM network inhibition [7] 1.09%

O=C(COC(=O)c1ccc(Br)c(S(=O)(=O)N2CCOCC2)c1)NCC1CCCO1 (configuration not stated)
inactive: growth inhibition [1] -1.59% | growth inhibition [2] -5.15% | viability increase [3] -2.27% | viability [4] 100% | viability [5] 101% | inhibition [6] 3.08% | RAM network inhibition [7] 4.66%

CCCC(=O)NCCc1cc2ccc(C)c(C)c2[nH]c1=O
inactive: growth inhibition [1] -13% | growth inhibition [2] -25.4% | viability increase [3] -1.61% | viability [4] 103% | viability [5] 97.6% | inhibition [6] 1.91% | RAM network inhibition [7] 4%

COCC(=O)Nc1cc(=O)n(C)c(=O)n1C
inactive: growth inhibition [1] -4.37% | growth inhibition [2] -24.4% | viability increase [3] -1.62% | viability [4] 100% | viability [5] 94.4% | inhibition [6] 1.73% | RAM network inhibition [7] -0.05%

COc1ccc(S(=O)(=O)NCc2ccccc2Cl)cc1OC
inactive: growth inhibition [1] -5.85% | growth inhibition [2] 2.66% | viability increase [3] -1.42% | viability [4] 102% | viability [5] 96.1% | inhibition [6] 1.98% | RAM network inhibition [7] 2.86%

COCc1cc(=O)n2[nH]c(-c3cccc(Br)c3)cc2n1
inactive: growth inhibition [1] -25.1% | growth inhibition [2] -16.1% | viability increase [3] -2.23% | viability [4] 92.9% | viability [5] 86.7% | inhibition [6] 0.76% | RAM network inhibition [7] 5.82%

CCn1c(-c2ccc(N)cc2)nc2ccccc21
inactive: growth inhibition [1] -7.32% | growth inhibition [2] 7.48% | viability increase [3] -3.43% | viability [4] 103% | viability [5] 83.5% | inhibition [6] 1.18% | RAM network inhibition [7] 0.72%

Cn1c(Cn2c(=O)sc3ccccc32)nnc1SCC(=O)N1CCCCCC1
inactive: growth inhibition [1] -15% | growth inhibition [2] -23.5% | viability increase [3] -0.71% | viability [4] 102% | viability [5] 95.2% | inhibition [6] 2.58% | RAM network inhibition [7] 1.04%

COC(=O)c1ccc(NC(=O)c2cccc(OC)c2)cc1
inactive: growth inhibition [1] -1.57% | growth inhibition [2] 7.93% | viability increase [3] 1.59% | viability [4] 69.9% | viability [5] 80.7% | inhibition [6] 0.875% | RAM network inhibition [7] 8.05%

Cc1ccc(-n2ncc3c(NCCCn4ccnc4)ncnc32)c(C)c1
inactive: growth inhibition [1] -3.41% | growth inhibition [2] -7.83% | viability increase [3] -0.58% | viability [4] 88.8% | viability [5] 90.6% | inhibition [6] 1.5% | RAM network inhibition [7] 2.5%
